Data as given in ChEMBL document CHEMBL1126297, “Synthesis and evaluation of analogues of (Z)-1-(4-methoxyphenyl)-2-(3,4,5-trimethoxyphenyl)ethene as potential cytotoxic and antimitotic agents” (J Med Chem, 1992).

How the values were obtained:
Type in all cases: functional
MCF7 = assay: Cytotoxicity against human MCF-7 breast cancer cell line.; settings: read-out: ED50 (the source's name)
In short: (§1)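 MTT colorimetric assay run in the Purdue Cell Culture Laboratory. Poorly water-soluble compounds were serially diluted in DMSO and added as 0.5 μL aliquots per well. Cells were incubated with compound for 6 days before MTT was added. […] The reported ED50 is the mean of two determinations.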

MLM [1] = assay: Cytotoxicity against human MLM melanoma cell line.; settings: read-out: ED50 (the source's name); in short: as §1
SK-MEL-5 = assay: Compound was evaluated for cytotoxicity against human SKMEL-5 melanoma cell line.; settings: read-out: ED50 (the source's name); in short: as §1
A549 = assay: Compound was evaluated for cytotoxicity against human A-549 non-small cell lung cancer cell line.; settings: read-out: ED50 (the source's name); in short: as §1
HT-29 = assay: Cytotoxicity against human HT-29 colon cell line.; settings: read-out: ED50 (the source's name); in short: as §1
Bos taurus = species on record: Bos taurus; assay: Inhibition of tubulin polymerization
In short: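 Bovine brain tubulin, purified to electrophoretic homogeneity, was preincubated at 37 °C with a range of compound concentrations and then chilled on ice. GTP was added and polymerization followed at 37 °C by turbidity at 350 nm. Extent was read at 20 min against two controls per experiment, and IC50 was determined graphically. Actives were run in ≥3 independent assays, inactives (IC50 > 40 μM) in ≥2.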

MLM [2] = assay: Compound was evaluated for cytotoxicity against human MLM melanoma cell line.; settings: read-out: ED50; in short: as §1

`COc1ccc(/C=C\c2cc(OC)c(O[Si](C)(C)C(C)(C)C)c(OC)c2)cc1` showed an EC50 (MCF7) greater than 25000 nM, an EC50 (MLM [1]) greater than 25000 nM and an EC50 (SK-MEL-5) greater than 25000 nM. The EC50 (A549) was greater than 25 µM, the EC50 (HT-29) was 9 µM and the IC50 (Bos taurus) was greater than 40 µM.

In the case of `CCc1ccc(CCc2cc(OC)c(OC)c(OC)c2)cc1`, the EC50 (MCF7) is reported as 160 nM, the EC50 (MLM [1]) is reported as 270 nM and the EC50 (SK-MEL-5) is reported as 47 nM. For the same compound, the EC50 (A549) was 0.088 µM, the EC50 (HT-29) was 0.016 µM and the IC50 (Bos taurus) was 18 µM.

Work on `COc1cc(CCc2ccc(SC)cc2)cc(OC)c1OC` yielded an EC50 (MCF7) of 200 nM, an EC50 (MLM [1]) of 1300 nM and an EC50 (SK-MEL-5) of 240 nM. The EC50 (A549) was 0.15 µM, the EC50 (HT-29) was 0.4 µM and the IC50 (Bos taurus) was greater than 40 µM.

With `COc1ccc(CC(C#N)c2cc(OC)c(OC)c(OC)c2)cc1` (stereo unspecified) the EC50 (MCF7) was 1400 nM, the EC50 (MLM [1]) was 1600 nM and the EC50 (SK-MEL-5) was 4100 nM. It also gave an EC50 (A549) of 9.6 µM, an EC50 (HT-29) of 7.5 µM and an IC50 (Bos taurus) of 11 µM.

Compound `COc1ccc(Cc2c3cc(OC)c(OC)c(OC)c3cc[n+]2C)cc1` has an EC50 (MCF7) greater than 25000 nM, an EC50 (MLM [1]) greater than 25000 nM and an EC50 (SK-MEL-5) of 2100 nM. The EC50 (A549) was 19.5 µM, the EC50 (HT-29) was 20.5 µM and the IC50 (Bos taurus) was greater than 40 µM.

Work on `CCCOc1ccc(/C=C/c2cc(OC)c(OC)c(OC)c2)cc1` yielded an EC50 (MCF7) of 12500 nM, an EC50 (MLM [1]) greater than 25000 nM and an EC50 (SK-MEL-5) greater than 25000 nM. It also gave an EC50 (A549) of 9.2 µM, an EC50 (HT-29) greater than 25 µM and an IC50 (Bos taurus) greater than 40 µM.

With `COc1cc(/C=C/c2ccc(C)cc2)cc(OC)c1OC` the EC50 (MCF7) was 1900 nM, the EC50 (MLM [1]) was 6300 nM and the EC50 (SK-MEL-5) was 800 nM. It also gave an EC50 (A549) of 1.1 µM, an EC50 (HT-29) of 0.9 µM and an IC50 (Bos taurus) greater than 40 µM.

With `COc1ccc(/C=C/c2cc(OC)c(O[Si](C)(C)C(C)(C)C)c(OC)c2)cc1` the EC50 (MCF7) was greater than 25000 nM, the EC50 (MLM [1]) was greater than 25000 nM and the EC50 (SK-MEL-5) was greater than 25000 nM. The EC50 (A549) was greater than 25 µM, the EC50 (HT-29) was greater than 25 µM and the IC50 (Bos taurus) was greater than 40 µM.

`COc1ccc(CC2NCCc3c2cc(OC)c(OC)c3OC)cc1` (stereo unspecified) was tested, and the EC50 (MCF7) was greater than 25000 nM, the EC50 (MLM [1]) was greater than 25000 nM and the EC50 (SK-MEL-5) was greater than 25000 nM. It also gave an EC50 (A549) of 19.3 µM, an EC50 (HT-29) of 20.2 µM and an IC50 (Bos taurus) greater than 40 µM.

`CCN(CC)CCOc1ccc(CCc2cc(OC)c(OC)c(OC)c2)cc1` showed an EC50 (MCF7) of 4300 nM, an EC50 (MLM [1]) greater than 25000 nM and an EC50 (SK-MEL-5) of 8500 nM. The EC50 (A549) was 6.8 µM, the EC50 (HT-29) was 5.2 µM and the IC50 (Bos taurus) was greater than 40 µM.

`CCc1ccc(/C=C\c2cc(OC)c(OC)c(OC)c2)cc1` showed an EC50 (MCF7) of 72 nM, an EC50 (MLM [1]) of 7.5 nM and an EC50 (SK-MEL-5) of 0.86 nM. It also gave an EC50 (A549) of 0.012 µM, an EC50 (HT-29) of 0.0027 µM and an IC50 (Bos taurus) of 3.4 µM.

Compound `COc1ccc(C2Cc3cc(OC)c(OC)c(OC)c3C2=O)cc1` (stereo unspecified) has an EC50 (MCF7) greater than 25000 nM, an EC50 (MLM [1]) greater than 25000 nM and an EC50 (SK-MEL-5) greater than 25000 nM. The EC50 (A549) was greater than 25 µM, the EC50 (HT-29) was greater than 25 µM and the IC50 (Bos taurus) was greater than 40 µM.

`CCc1ccc(/C=C/c2cc(OC)c(OC)c(OC)c2)cc1` showed an EC50 (MCF7) of 1200 nM, an EC50 (MLM [1]) of 220 nM and an EC50 (SK-MEL-5) of 170 nM. It also gave an EC50 (A549) of 0.13 µM, an EC50 (HT-29) of 0.11 µM and an IC50 (Bos taurus) greater than 40 µM.

With `COc1ccc(/C=C\c2ccc(OC)c(OC)c2)cc1` [7Z-3,4,4'-TRIMETHOXYSTILBENE] the EC50 (MCF7) was greater than 25000 nM, the EC50 (MLM [1]) was greater than 25000 nM and the EC50 (SK-MEL-5) was greater than 25000 nM. For the same compound, the EC50 (A549) was greater than 25 µM, the EC50 (HT-29) was greater than 25 µM and the IC50 (Bos taurus) was 18 µM.

`COc1ccc(/C=C\c2cc(OC)cc(OC)c2)cc1` [8Z-3,4',5-TRIMETHOXYSTILBENE] was tested, and the EC50 (MCF7) was 160 nM, the EC50 (MLM [1]) was 98 nM and the EC50 (SK-MEL-5) was 420 nM. For the same compound, the EC50 (A549) was 0.13 µM, the EC50 (HT-29) was 0.34 µM and the IC50 (Bos taurus) was 3.8 µM.

`COc1cccc2c1C(=O)c1c(O)c3c(c(O)c1C2=O)C[C@@](O)(C(=O)CO)C[C@@H]3O[C@H]1C[C@H](N)[C@H](O)[C@H](C)O1` [DOXORUBICIN] was tested, and the EC50 (MCF7) was 31 nM, the EC50 (MLM [2]) was 130 nM and the EC50 (SK-MEL-5) was 32 nM. For the same compound, the EC50 (A549) was 0.029 µM and the EC50 (HT-29) was 0.055 µM.

`COc1ccc(/C=C/c2cc(OC)cc(OC)c2)cc1` [TRISMETHOXYRESVERATROL] gave an EC50 (MCF7) of 9700 nM, an EC50 (MLM [1]) greater than 25000 nM and an EC50 (SK-MEL-5) of 880 nM. It also gave an EC50 (A549) of 7.5 µM, an EC50 (HT-29) of 6.9 µM and an IC50 (Bos taurus) greater than 40 µM.
